Screening data as filed in PubChem.
In the library only some 1.8% were active in any assay of this set; here they are far more common.
SENP1 FRET inh = blocks the human SENP1 SUMO protease catalytic domain; Q9P0U3; recombinant SENP1 catalytic domain, CyPet-SUMO1-YPet FRET cleavage; inhibition, % at 10 µM; 360,000 compounds, 0.21% hits; AID 624204;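 active means inhibition at least 30% at 10 µM, raw YFP signal under a set limit, fluorescence ratio 0.5 to 1.5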;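 further: 0% = enzyme with DMSO and 100% = no enzyme wells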
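System: Recombinant human SENP1 catalytic domain, His6-tagged | Incubation: Enzyme reaction for 50 min at room temperature, dark | Medium: Tris pH 8 with BME, BSA, NP40 and catalase | Also added: 25 nM SUMO1 FRET substrate | Compound: 10 µM single point, 0.5% DMSO | Measured by: FRET fluorescence in CFP and YFP emission channels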
TPT1 inh = blocks Candida albicans tRNA 2'-phosphotransferase | recombinant caTPT1, FP RNA substrate dephosphorylation | inhibition, % at 5 µM | 300,000 compounds, 0.81% hits | AID 1962;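 active means inhibition above the mean of all tested compounds plus 3 SD, set per screening campaign, cut at about 24% in these data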;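 further: plate controls were DMSO alone for no effect and ferristatin control at 100 nM for full effect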
CSN inh = inhibitors of human CSN-mediated cullin deneddylation. Purified CSN, SCF-Nedd8-OG deneddylation, fluorescence polarization. inhibition, % at 12.5 µM. 360,000 compounds, 0.38% hits. AID 651999;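 active means pattern-corrected inhibition above about 35%, with an unprinted fluorescence ratio check between 0.5 and 1.5, limit read from the data, passing the limit was not always enough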;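 further: 0% = enzyme with substrate and 100% = substrate without enzyme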
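Assay system: Purified human Csn5 enzyme expressed in HEK293T cells | Amount: Enzyme 0.24 nM | Measured by: Fluorescence polarization readout | Medium: Tris/NaCl/DTT buffer, pH 7.5 | Compound dosing: One concentration, 12.5 µM, 0.25% DMSO | Times: 90 min incubation of compound, enzyme and substrate at room temperature | Control set: no-enzyme wells high, enzyme-with-substrate wells low | Read-out: % inhibition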
HNF4A DNA FP = change in binding of human HNF4 alpha to DNA. AID 1224865. P41235. activity change, % at 10 µM. 360,000 compounds, 0.3% hits. HNF4a-FITC DNA binding, fluorescence polarization, 1 h; in the data active means activity change above about 30%, passing the limit was not always enough
Rpn11 inh = inhibitors of human proteasome Rpn11 | calls only at 20 µM | human 26S proteasome, Ub4-pepOG fluorescence polarization; 20S core pre-blocked with epoxomicin | 360,000 compounds, 0.59% hits;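 active means inhibition at 20 µM, scaled to each plate's controls, above about 33%, limit read from the data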
UBC9 SUMO inh = blocks human SUMOylation mediated by UBC9; inhibition, % at 35 µM; P63279; HTRF SUMOylation assay, SAE1/SAE2 + UBC9, in vitro; 290,000 compounds, 0.36% hits; in the data active means inhibition above about 50%, passing the limit was not always enough
Rpn11 inh conf = Rpn11 inhibition confirmation, single concentration. shares compounds with Rpn11 inh. 1,900 compounds, 29% hits. inhibition, % at 20 µM. purified human 26S proteasome, Ub4-pepOG fluorescence polarization; proteasome pretreated with epoxomicin
MMP-2 counter = blocks human MMP-2, flagging nonselective RPN11 hits. inhibition, % at 20 µM. recombinant MMP-2, FRET peptide cleavage fluorescence. 1,900 compounds, 4% hits. shares compounds with Rpn11 inh;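 further: human MMP-2 activated beforehand with APMA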
Target sequence (P08253 whole entry, looked up): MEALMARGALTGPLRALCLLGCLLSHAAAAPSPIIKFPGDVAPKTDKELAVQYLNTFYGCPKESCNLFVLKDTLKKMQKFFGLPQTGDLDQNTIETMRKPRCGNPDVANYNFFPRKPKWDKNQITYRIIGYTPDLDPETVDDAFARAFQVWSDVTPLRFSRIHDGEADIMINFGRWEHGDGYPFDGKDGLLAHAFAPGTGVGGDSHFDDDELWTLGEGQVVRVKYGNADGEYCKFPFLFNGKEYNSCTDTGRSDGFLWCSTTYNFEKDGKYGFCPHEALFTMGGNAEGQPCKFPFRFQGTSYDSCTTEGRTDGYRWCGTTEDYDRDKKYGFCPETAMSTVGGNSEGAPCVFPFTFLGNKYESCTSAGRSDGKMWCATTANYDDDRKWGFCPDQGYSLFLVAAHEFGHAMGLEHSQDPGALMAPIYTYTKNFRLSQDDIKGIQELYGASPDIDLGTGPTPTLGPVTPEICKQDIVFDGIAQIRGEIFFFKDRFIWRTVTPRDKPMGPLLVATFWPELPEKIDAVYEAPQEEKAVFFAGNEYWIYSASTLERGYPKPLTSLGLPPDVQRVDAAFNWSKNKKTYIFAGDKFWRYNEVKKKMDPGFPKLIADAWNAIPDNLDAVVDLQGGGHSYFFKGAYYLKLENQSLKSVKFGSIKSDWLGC
Thrombin inh = thrombin (bovine) inhibition counter-screen. AID 602333. inhibition, % at 20 µM. 1,900 compounds, 13% hits. bovine thrombin cleavage of Ub4-pepOG, fluorescence polarization. shares compounds with Rpn11 inh;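 active means mean inhibition at least 40% at 20 µM, or signal 3 deviations below plate average, so some actives read negative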;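 further: plate controls were thrombin with DMSO for no effect and buffer wells lacking thrombin for full effect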
* = called active by the depositor; i = inactive; . = no result given; + = active, no number; ! = not active in a repeat. Unless noted, no stated cut-off is given here; in the data, active means inhibition above about 40%; inactive means the rest.

SMILES	SENP1 FRET inh	TPT1 inh	CSN inh	HNF4A DNA FP	Rpn11 inh	UBC9 SUMO inh	Rpn11 inh conf	MMP-2 counter	Thrombin inh
N#CCCn1cc(/C=N/NC(N)=S)c(-c2ccc(Br)cc2)n1	3.4	1.6	-1.6	0.9	i	4.9	.	.	.
Cc1ccc(/C=N/c2sc(Cc3ccccc3)c(C)c2C(N)=O)o1	-26.8	8.2	-6.8	26.7	i	14.3	.	.	.
COc1ccc(NC(=O)COC(=O)CO/N=C(\C)c2ccc3c(c2)OCO3)cc1S(N)(=O)=O	0.2	.	9.1	3.6	i	.	.	.	.
NC1=NC(=O)/C(=C/c2ccc(-c3ccc(S(N)(=O)=O)cc3)o2)S1	-25.4	-9.9	33.6	-7.0	+	-3.1	89.4*	45.6*	42.0*
CCCNC(=O)C12CCC(C)(C(=O)C1Br)C2(C)C (stereo not given)	-1.7	2.4	-8.1	4.5	i	7.1	.	.	.
Fc1ccc2nc(-c3ccccc3)ccc2c1	0.0	.	-4.9	-0.3	i	.	.	.	.
CCCC(c1nnnn1C(C)(C)CC)N1CCN(C(=O)c2ccco2)CC1 (stereo not given)	-0.8	-3.2	-3.1	4.5	i	-7.2	.	.	.
CCCCCCCC(=O)Nc1ccc(C(=O)N/N=C/c2cccc([N+](=O)[O-])c2)cc1	-0.7	-7.1	3.9	-7.1	+	50.2*	2.7	-33.6	-10.9
CCCCCCCCCCOC(=O)Cn1c(COc2cccc(C)c2)[n+](C)c2ccccc21	0.6	3.6	2.7	3.5	+	19.8	8.7	-3.0	-32.6
Cc1nc2sc(-c3ccccc3)cc2c(=O)[nH]1	-22.6	6.9	-0.8	13.5	+	15.8	10.5	-24.4	-1.1
CC1Oc2ccccc2C=C1/C=C1/SC(N2CCOCC2)=NC1=O (stereo not given)	-22.7	11.3	1.3	2.1	i	10.6	.	.	.
COc1cc(Cn2c3ccc(NC(=O)CCc4cccnc4)cc3c(=O)n2C)ccc1F	6.8	.	-1.5	-0.8	i	.	.	.	.
CCOc1nc(N=C(N)N)nc2c(C)cccc12	-6.5	-1.0	9.9	15.9	+	21.3	23.6	-78.3	-1.5
Fc1ccc(N2CCN(C3=Nc4cccc5cccc3c45)CC2)cc1	89.6*	19.3	11.1	14.8	+	6.4	8.2	-24.9	-0.3
COC1=C/C(=C/c2c(N)n3nc(CC(=O)N4CCCCC4)sc3nc2=O)C=CC1=O	-35.6	8.5	11.8	6.6	+	-9.2	39.3	3.9	52.2*
Cc1cc2c(cc1S(=O)(=O)N1CCCCC1)OCC(=O)N2	-1.2	0.3	1.3	-0.2	i	-6.3	.	.	.
NS(=O)(=O)c1ccc(N=Nc2ccc(O)c3ncccc23)cc1	6.5	2.6	4.6	3.9	+	-47.9	69.7*	54.6*	12.6
CC(C)C(=O)NC(c1ccccc1)c1cc([N+](=O)[O-])c2cccnc2c1O (stereo not given)	-1.8	1.1	-1.1	-5.9	+	23.7	47.2*	42.7*	-1.2
COCc1nc2ccccc2n1CCOc1ccccc1OC	0.1	-3.6	0.2	1.2	i	-5.9	.	.	.
Cc1cccc(OCCn2ccnc2)c1	1.3	-1.2	-6.7	-2.7	i	12.4	.	.	.
CCOC(=O)C1=C(C)N=c2sc(=Cc3cc(Cl)c(OCC(=O)O)c(OC)c3)c(=O)n2C1c1ccccc1Cl (stereo not given)	-28.8	.	23.7	13.4	+	.	34.4	-20.1	65.2*
c1ccc(Cn2c(SCc3nc4ccccc4s3)nnc2-c2ccco2)cc1	-18.3	17.4	44.6*	-20.0	+	18.5	7.4	29.1	3.5
O=c1[nH]c(SCc2ccccc2Cl)nc2[nH]ncc12	0.5	-0.9	9.6	1.1	i	-5.4	.	.	.
CCC(C)Sc1ccc(-c2nc3cc(C)ccn3c2NC2CCCCC2)cc1 (stereo not given)	-22.6	.	21.3	44.6*!	+	.	8.7	-43.3	-2.5
CC(C)S(=O)(=O)C1=NSC2=NC(=O)/C(=C\c3ccc(-c4cccc(C(=O)O)c4)o3)C(=N)N21	-36.8	.	15.1	23.7	+	42.8	29.6	0.3	20.9
SMILES	SENP1 FRET inh	TPT1 inh	CSN inh	HNF4A DNA FP	Rpn11 inh	UBC9 SUMO inh	Rpn11 inh conf	MMP-2 counter	Thrombin inh
COc1cccc(OC)c1C(=O)Nc1ccc2c(c1)Cc1ccccc1-2	1.6	-2.6	-2.3	-3.0	i	8.9	.	.	.
COc1cccc(N2CCN(C(=O)CCNS(=O)(=O)c3ccc4c(c3)c(=O)n(C)c(=O)n4C)CC2)c1	-0.9	0.2	1.2	2.0	i	23.3	.	.	.
Cc1c(N=Cc2cc3c(cc2[N+](=O)[O-])OCO3)cccc1[N+](=O)[O-]	1.1	-3.1	5.4	-1.0	i	.	.	.	.
CCOC(=O)c1[nH]c2ccccc2c1NC(=O)Nc1ccc(OC)cc1	0.8	-2.7	0.1	2.9	+	2.2	-16.6	-39.5	-12.3
CCOCCCNC(=O)N[C@@H](Cc1ccccc1)C(=O)OC	-0.4	-5.1	-2.4	2.2	+	-7.4	-4.8	-3.9	-10.1
Cc1ccc(-n2cccc2/C=C2/C(=N)N3C(=NC2=O)SN=C3S(C)(=O)=O)cc1	-13.1	16.7	24.6	8.8	+	31.8	62.6*	-0.6	29.1
CS(=O)(=O)C1=NSC2=NC(=O)/C(=C\c3cccn3-c3ccccc3Cl)C(=N)N21	-18.5	16.6	30.8	12.4	+	38.2	78.7*	3.2	38.9
O=C1C(=Cc2cn(-c3ccccc3)nc2-c2ccc(OCc3ccccc3F)cc2)SC(=S)N1CCS(=O)(=O)O	-8.4	.	50.0	-49.1	+	.	103.3*	57.8*	163.3*
CCCn1c(NC(=O)C2COc3ccccc3O2)nc2ccccc21 (stereo not given)	3.6	-6.2	-0.5	-6.8	+	14.9	4.6	-1.6	7.2
Cc1ccccc1NC(=O)CCC(=O)N/N=C/c1ccc(F)cc1	1.6	4.2	-3.6	-0.2	i	12.4	.	.	.
Cc1cc(C)cc(-n2cccc2/C=C2/C(=N)N3C(=NC2=O)SN=C3S(C)(=O)=O)c1	-50.3	13.4	20.0	12.9	+	37.0	53.1*	-7.3	-25.2
COc1ccccc1Nc1c([N+](=O)[O-])cc(C)cc1[N+](=O)[O-]	3.3	-0.8	-0.2	3.0	i	14.3	.	.	.
